The full list was thinned out, with hits kept by preference.
E-sel inducer: E-selectin induction in HUVECs, primary screen, imaging, HUVEC, immunofluorescence imaging, single point; P16581; normalized: neutral wells 0, TNF-alpha wells 100; activation, % at 7.58 µM; actives 0.37% (n = 260,000);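 active means mean E-selectin-positive cell signal at least 10% of the positive control, reached in at least 60% of replicates, without over 20% cell loss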
Target sequence (P16581 whole entry, looked up): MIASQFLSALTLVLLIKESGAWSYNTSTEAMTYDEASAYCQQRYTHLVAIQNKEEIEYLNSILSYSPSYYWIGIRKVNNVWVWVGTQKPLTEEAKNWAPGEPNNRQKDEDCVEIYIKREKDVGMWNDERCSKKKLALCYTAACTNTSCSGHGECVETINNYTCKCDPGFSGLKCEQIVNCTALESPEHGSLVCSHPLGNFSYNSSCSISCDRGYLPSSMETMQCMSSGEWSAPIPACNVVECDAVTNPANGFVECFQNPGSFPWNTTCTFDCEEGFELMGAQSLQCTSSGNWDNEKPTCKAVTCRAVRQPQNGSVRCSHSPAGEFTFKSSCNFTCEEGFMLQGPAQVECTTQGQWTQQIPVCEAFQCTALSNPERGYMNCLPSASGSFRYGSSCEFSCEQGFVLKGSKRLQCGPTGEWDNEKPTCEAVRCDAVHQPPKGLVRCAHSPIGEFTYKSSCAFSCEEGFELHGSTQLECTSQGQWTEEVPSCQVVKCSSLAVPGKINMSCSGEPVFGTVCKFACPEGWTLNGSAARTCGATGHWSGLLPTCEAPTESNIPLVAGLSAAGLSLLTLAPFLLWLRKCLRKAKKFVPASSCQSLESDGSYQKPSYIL
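System: HUVEC / Compound: single concentration / Signal: immunofluorescence imaging / Read-out: percent E-selectin-positive cells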
Hits are given with their value; – = inactive.

SMILES | E-sel inducer
C[C@H]1CN([C@@H](C)CO)C(=O)Cc2cc(NC(=O)CCCCCC(=O)Nc3ccccc3N)ccc2O[C@H]1CN(C)Cc1ccc(Cl)c(Cl)c1 | 75
CC(C)CC#Cc1ccc2c(c1)O[C@H](CN(C)Cc1ccncc1)[C@H](C)CN([C@@H](C)CO)S2(=O)=O | 107.8
C[C@@H]1CN([C@@H](C)CO)C(=O)Cc2cc(NC(=O)CCCCCC(=O)Nc3ccccc3N)ccc2O[C@H]1CN(C)S(=O)(=O)c1cccs1 | –
Cc1ccc(S(=O)(=O)N(C)C[C@@H]2OCCCC[C@H](C)Oc3ccc(NC(=O)C4CCCCC4)cc3C(=O)N([C@H](C)CO)C[C@H]2C)cc1 | –
C[C@H](CO)N1C[C@H](C)[C@H](CN(C)S(=O)(=O)c2ccc(C(F)(F)F)cc2)OCc2ccccc2-c2c(n(C)c3ccccc23)C1=O | –
C/C(=N\NC(=O)C1CCCC1)c1ccc(Cl)cc1 | –
Cc1ccc(C(C(=O)NCC2CCCO2)N(C(=O)c2snc(C(N)=O)c2N)c2ccc(C)c(C)c2)o1 (configuration not stated) | –
C/C=C/c1ccc([C@H]2[C@@H](CO)N(CC3CC3)C23CN(S(C)(=O)=O)C3)cc1 | –
COC(=O)[C@@H]1[C@@H](CO)[C@@H]2Cn3c(ccc(-c4ccccc4)c3=O)[C@@H]2N1S(C)(=O)=O | –
COCC(=O)Nc1ccc2c(c1)C(=O)N(C)[C@@H]1CC[C@H](CC(=O)NCCCN(C)C)O[C@@H]1CO2 | –
C[C@H]1CN([C@@H](C)CO)C(=O)c2cc(NS(=O)(=O)c3cn(C)cn3)ccc2O[C@H]1CN(C)C(=O)Nc1ccc2c(c1)OCO2 | –
CC1(C)C(=O)N(c2ccccc2)C(=O)c2ccccc21 | 52
C[C@H]1CN([C@@H](C)CO)C(=O)c2cccc(NS(=O)(=O)c3cn(C)cn3)c2O[C@H]1CN(C)Cc1ccc(Cl)c(Cl)c1 | –
COc1ccc(S(=O)(=O)Nc2ccc3c(c2)C(=O)N([C@H](C)CO)C[C@@H](C)[C@H](CN(C)C(=O)Nc2cccc4ccccc24)O3)cc1 | –
O=C(NC(O)C(=O)c1ccccc1)c1ccccn1 (configuration not stated) | 50.2
C[C@H](O)C#Cc1ccc2c(c1)O[C@@H](CN(C)C(=O)CC1CC1)[C@@H](C)CN([C@@H](C)CO)S2(=O)=O | –
COc1ccc(S(=O)(=O)Nc2cccnc2)cc1 | –
CCN(CC)c1ccc(S(=O)(=O)N2CCOCC2)cc1NC(=O)CN1C(=O)NC2(CCCC2)C1=O | 63
N#C/C(=N\Nc1ccc(Cl)cc1)C(N)=S | 72.1
CCCNC(=O)C[C@@H]1CC[C@@H]2[C@@H](COc3ccc(NC(=O)c4ccc(OC)cc4)cc3C(=O)N2C)O1 | –
COc1ccc(S(=O)(=O)N(C)C[C@H]2Oc3ccc(NS(=O)(=O)c4c(C)noc4C)cc3C(=O)N([C@@H](C)CO)C[C@H]2C)cc1 | 404
O=C(NCC[C@@H]1CC[C@@H](NS(=O)(=O)c2ccc(Cl)cc2)[C@H](CO)O1)c1ccccc1F | –
COc1ccc(S(=O)(=O)N(C)C[C@@H]2OCCCC[C@@H](C)Oc3ccc(NC(=O)Nc4cccc5ccccc45)cc3C(=O)N([C@H](C)CO)C[C@H]2C)cc1 | –
CCC(=O)N1[C@H](CO)[C@H](c2ccc(C#CC3CCCCC3)cc2)[C@@H]1CNC(C)C | –
CCCNC(=O)C[C@@H]1C[C@H]2c3cc(NC(=O)NC4CCCC4)ccc3O[C@H]2[C@H](CO)O1 | –
SMILES | E-sel inducer
CC(=O)N(C)C[C@H]1Oc2cc(C#Cc3ccccn3)ccc2S(=O)(=O)N([C@@H](C)CO)C[C@@H]1C | –
CN(C)c1ccc(/C=C/C(=O)c2ccc(O)cc2)cc1 | –
C[C@@H]1CN([C@H](C)CO)C(=O)c2cc(NC(=O)CCCN(C)C)ccc2O[C@@H]1CN(C)Cc1ccc(Oc2ccccc2)cc1 | –
CCOc1ccc(/C=N/Nc2ccccn2)cc1 | 31
C[C@@H]1CN([C@@H](C)CO)C(=O)c2cc(NC(=O)C3CCCCC3)ccc2O[C@@H]1CN(C)Cc1ccc(C(F)(F)F)cc1 | –
COc1ccc(S(=O)(=O)Nc2ccc3c(c2)CC(=O)N([C@@H](C)CO)C[C@@H](C)[C@H](CN(C)C(=O)NC2CCCCC2)O3)cc1 | –
COc1ccc(NC(=O)Nc2ccc3c(c2)C(=O)N([C@H](C)CO)C[C@@H](C)[C@H](CN(C)C(=O)NC2CCCCC2)OCCCC[C@@H](C)O3)cc1 | –
C[C@H](CO)N1C[C@H](C)[C@H](CN(C)C(=O)c2cccnc2)Oc2cc(C3=CCCC3)ccc2S1(=O)=O | –
Cc1ccc(S(=O)(=O)N(C)C[C@H]2Oc3ccc(NC(=O)CCCN(C)C)cc3C(=O)N([C@H](C)CO)C[C@@H]2C)cc1 | –
CCCC#Cc1ccc2c(c1)O[C@@H](CN(C)S(=O)(=O)c1cccc(OC)c1)[C@H](C)CN([C@H](C)CO)S2(=O)=O | –
CN(C)/C=C/c1c([N+](=O)[O-])c2ccc(O)cc2n1-c1ccccc1 | –
C[C@@H]1CN([C@H](C)CO)C(=O)c2cccc(NC(=O)Nc3ccccc3)c2O[C@@H]1CN(C)S(=O)(=O)c1ccccc1 | 255
Cc1ccc(C(C(=O)NCC2CCCO2)N(C(=O)c2snc(C(N)=O)c2N)c2ccc(F)cc2)o1 (configuration not stated) | –
CCCC#Cc1ccc2c(c1)O[C@@H](CN(C)C(C)=O)[C@@H](C)CN([C@H](C)CO)S2(=O)=O | –
COc1ccc(S(=O)(=O)N(C)C[C@H]2Oc3c(NC(=O)C4CCCCC4)cccc3C(=O)N([C@@H](C)CO)C[C@@H]2C)cc1 | –
CCCNC(=O)N1C[C@@H](C)[C@H](OC)CN(C)C(=O)c2ccc(NC(C)=O)cc2OC[C@@H]1C | –
C[C@@H]1CN([C@@H](C)CO)C(=O)c2cc(NC(=O)CCC(F)(F)F)ccc2O[C@@H](C)CCCCO[C@@H]1CN(C)Cc1ccc(C(F)(F)F)cc1 | –
CC(=O)N(C)C[C@H]1Oc2cc(C#Cc3ccccn3)ccc2S(=O)(=O)N([C@H](C)CO)C[C@H]1C | –
O=C(NCc1ccccn1)[C@H]1[C@H](CO)[C@H]2Cn3c(cccc3=O)[C@H]2N1CCc1ccccc1 | –
O=C(O)CCSc1nnc(CNc2ccc(Cl)cc2)n1Cc1ccccc1 | –
Cc1ccc(S(=O)(=O)Nc2ccc3c(c2)C(=O)N([C@H](C)CO)C[C@@H](C)[C@H](CN(C)Cc2ccc(-c4ccccc4)cc2)O3)cc1 | 157
C[C@H]1CN([C@@H](C)CO)C(=O)c2cccc(NS(C)(=O)=O)c2O[C@H]1CN(C)Cc1ccccc1 | –
CO[C@@H]1CN(C)C(=O)c2cc(NC(C)=O)ccc2OC[C@@H](C)N(Cc2ccccn2)C[C@@H]1C | –
CC(C)CC#Cc1cnc2c(c1)C(=O)N([C@H](C)CO)C[C@H](C)[C@@H](CN(C)C(=O)c1ccc3c(c1)OCO3)O2 | –
CC(C)CC#Cc1cnc2c(c1)C(=O)N([C@@H](C)CO)C[C@@H](C)[C@H](CN(C)C(=O)c1ccc3c(c1)OCO3)O2 | –
C[C@@H]1CN([C@H](C)CO)C(=O)c2cc(NS(=O)(=O)c3ccccc3)ccc2O[C@@H](C)CCCCO[C@H]1CN(C)C(=O)NC1CCCCC1 | –
CN(C)CC(=O)Nc1ccc2c(c1)[C@@H]1C[C@@H](CC(=O)N3CCc4ccccc4C3)O[C@@H](CO)[C@@H]1O2 | –
CCNC(=O)C[C@H]1CC[C@H]2[C@@H](COc3ccc(NC(=O)Nc4cccc(OC)c4)cc3C(=O)N2C)O1 | –

Assay outcomes (PubChem BioAssay)
